Assay results: PMC5598529 (Toxicology Reports, 2014)
Entries after “also recorded” stand apart in the source; their conditions may differ.

What was measured:
Assay type in all cases: cell-based, human
Caco-2 cells [1] = assay: MTT cell viability assay; settings: for concentration at which impact on viability appeared: appeared later (J7); for Cell viability (J10), concentration given for the effect: day 10, p < 0.05; for concentration at which toxicity was observed: 3 days-period of exposure
Summary of the method: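 Caco-2 (passage 25–39) were seeded at 5 × 10^4/well. After 20 h they received 0.1–100 μM test compound, alone or as an equimolar mixture, in 4% FBS medium, renewed every 48 h, for 3, 7 and 10 days. MTT (0.5 mg/ml in RPMI) was added for 4 h at 37 °C and stopped with SDS/NaOH. Absorbance was read at 570/690 nm as % of DMSO control; EC50 was taken from the dose–response curve. Three experiments, each in quadruplicate.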

Caco-2 cell monolayer [2] = assay: Transepithelial electrical resistance; settings: for TEER (J10), direction of effect: 1-25 μM, 10 days, vs control; for TEER (J10), concentration given for the effect: day 10
Summary of the method: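 Caco-2 were grown on collagen-coated Transwells (2.5 × 10^5 cells/well) for 4 days. They were then exposed apically and basolaterally to 1, 5, 10 or 25 μM test compound or 0.1% DMSO, renewed every 2 days. Resistance was measured at days 0, 3, 7 and 10 and expressed in Ω cm2. Mean ± SEM of 3 independent experiments, each in triplicate.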

Caco-2 cell monolayer [3] = assay: Phenol red diffusion; settings: 1-25 μM, day 10, vs control
Summary of the method: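 Monolayers were grown on collagen-coated Transwells (2.5 × 10^5 cells/well) for 4 days. Then 1, 5, 10 or 25 μM test compound or 0.1% DMSO was added to both compartments in 4% FBS medium, renewed every 2 days. At day 10, phenol red medium was placed apically and phenol red-free medium basolaterally. Apical-to-basolateral diffusion over 4 h was read at 560 nm and expressed as percent diffusion.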

[4] = test system: Alkaline phosphatase activity in Caco-2 cells; assay: Alkaline phosphatase assay for cell differentiation; settings: for ALP activity (J10), direction of effect: 1-25 μM, 10 days, vs control, p < 0.01; for ALP activity (J10), concentration given for the effect: day 10, p < 0.01
Summary of the method: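 Caco-2 seeded at 1.125 × 10^5 cells/well and treated next day with 1, 5, 10 or 25 μM of test compound, or 0.1% DMSO vehicle, for 10 days in 4% FBS medium, renewed every 48 h. Cells were scraped into cold 50 mM Tris pH 7.5 and needle-homogenised. Lysate ALP hydrolysed pNPP over 30 min at pH 10.4, 37 °C; p-nitrophenol read at 405 nm, per mg protein, as % of control.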

Caco-2 cells [5] = assay: Lipid peroxidation measurement; settings: 48 h exposure; for Lipid peroxidation, concentration given for the effect: p < 0.01; for TBARS level with respect to control: 25 μM
Summary of the method: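 Cells were seeded at 1.25 × 10^5/well and exposed for 48 h to 25 or 100 μM test compound. Culture medium was mixed with HCl and TBA buffer, heated 10 min at 95 °C, ice-cooled and extracted with n-butanol. Absorbance was read at 532 nm. MDA equivalents were calculated from a TMOP calibration curve.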

Caco-2 cells [6] = assay: Intracellular ROS; settings: 6 h exposure, p < 0.05; for H2O2 production, direction of effect: 25 or 100 μM, vs control
Summary of the method: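 Cells were plated at 5 × 10^4/well and grown 48 h in 10% FBS medium, then washed with PBS. They were exposed for 6 h at 37 °C to 25 or 100 μM test compound in HBSS containing 5 μM H2-DCFDA; controls had 0.025% DMSO. After PBS washes, fluorescence was read at ex 485/em 530 nm.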

[7] = test system: catalase (CAT) activity in Caco-2 cells; assay: Antioxidant enzyme assay: catalase; settings: 10 days, 1, 5, 10 and 25 μM, vs control
Summary of the method: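 Cells at 1.5 × 10^5/well were exposed next day to 1–25 μM test compound or vehicle, renewed every 48 h. At day 10 they were sonicated in 50 mM phosphate pH 7 with 1 mM EDTA. Catalase was measured in the 105,000 × g (1 h, 4 °C) supernatant as H2O2 decomposition followed at 240 nm for 30 s. Specific activity is given as % of control.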

[8] = test system: phospho-Akt (Ser473) in Caco-2 cells; assay: Western blot analysis of Akt; settings: 25 μM, compared to control
Summary of the method: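 Cells at 1.5 × 10^5/well were exposed 20 h after seeding to 25 μM of each test compound or the mixture for 10 days. Lysis was in RIPA with protease and phosphatase inhibitors. 25 μg protein was resolved by SDS-PAGE and blotted to nitrocellulose. Blots were probed overnight at 4 °C with anti-phospho-Akt Ser473 (1/2000) and anti-Akt1/2/3 (1/1000), then detected with 800 nm infrared-dye secondaries and quantified by relative fluorescence. Three independent experiments.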

Caco-2 cells [9] = assay: Detection of apoptosis and necrosis by Hoechst 33342 and PI staining; settings: 25 μM, 48 h; for Percent of necrosis in treated vs control cells: ratio of percentage of necrotic cells in treated versus untreated cells
Summary of the method: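 Cells were seeded at 1.25 × 10^5/well. After 20 h they received 25 μM test compound, alone or as an equimolar mixture, for 48 h. They were stained with Hoechst 33342 (5 μg/ml) plus PI (1 μg/ml) for 30 min at 37 °C in the dark, then washed. Normal, apoptotic and necrotic cells were counted in four random fields per well. Three independent experiments, each in triplicate.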

[10] = test system: glutathione peroxidase (GPx) activity in Caco-2 cells; assay: Antioxidant enzyme assay: glutathione peroxidase; settings: 10 days, 1, 5, 10 and 25 μM, vs control
Summary of the method: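 GPx activity was measured in Caco-2 exposed to 1–25 μM test compound or vehicle for 10 days. Cells were sonicated in 50 mM phosphate pH 7 with 1 mM EDTA and the 105,000 × g supernatant was used. The assay was coupled to glutathione reductase with H2O2 and NADPH, and NADPH loss was followed at 340 nm. Specific activity is given as % of control.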

[11] = test system: superoxide dismutase (SOD) activity in Caco-2 cells; assay: Antioxidant enzyme assay: superoxide dismutase; settings: 10 days, 1, 5, 10 and 25 μM, vs control
Summary of the method: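 Supernatant at 105,000 × g from sonicated Caco-2 was used, after 10 days' exposure to 1–25 μM test compound or vehicle. Superoxide came from xanthine–xanthine oxidase, and inhibition of NBT reduction was followed kinetically at 560 nm for 5 min over several protein amounts. One unit inhibits formazan formation by 50%. Specific activity is given as % of control.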

Caco-2 cells [12] = assay: Observation of morphologic changes; settings: 25 μM, 72 h, phase contrast microscopy
Summary of the method: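 Cells were seeded at 1.125 × 10^5/well and grown 20 h. They were then exposed to 25 μM test compound for 72 h and morphology was examined by phase-contrast microscopy.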

Row | Compound | concentration at which impact on viability appeared (Caco-2 cells [1]) [µM] | Cell viability (J10), concentration given for the effect (Caco-2 cells [1]) [µM] | TEER (J10), direction of effect (Caco-2 cell monolayer [2]) | TEER (J10), concentration given for the effect (Caco-2 cell monolayer [2]) [µM] | Apparent permeability (J10) (phenol red diffusion), direction of effect (Caco-2 cell monolayer [3]) | ALP activity (J10), direction of effect [4] | ALP activity (J10), concentration given for the effect [4] [µM] | Lipid peroxidation, concentration given for the effect (Caco-2 cells [5]) [µM] | H2O2 production, concentration given for the effect (Caco-2 cells [6]) [µM] | CAT activity [7] | level of phospho-Akt (Ser473) [8] | H2O2 production, direction of effect (Caco-2 cells [6]) | Percent of necrosis in treated vs control cells (Caco-2 cells [9]) | concentration at which toxicity was observed (Caco-2 cells [1]) [µM] | TBARS level with respect to control (Caco-2 cells [5]) [%] | GPx activity [10] | SOD activity [11] | morphological changes / cell density (Caco-2 cells [12]) | also measured
1 | CC1(C)[C@H](C(=O)O[C@H](C#N)c2cccc(Oc3ccccc3)c2)[C@@H]1/C=C(\Cl)C(F)(F)F (racemic) [LCT, lambda-cyhalothrin] | 1 | 1 | significant increase | 25 | decrease of membrane permeability | increased its activity | 1 | 100 | 100 | increase | greatest impact |  |  |  |  |  |  |  | 
2 | CC1(C)[C@H](C(=O)O[C@H](C#N)c2cccc(Oc3ccccc3)c2)[C@@H]1C=C(Br)Br [DTM, deltamethrin] | 8 | 8 | significant increase | 10 | decrease of membrane permeability | increased its activity | 1 | 100 | 25 | increase |  | strongest effect | 2.7 |  |  |  |  |  | 
3 | COP(=S)(OC)Oc1ccc([N+](=O)[O-])c(C)c1 [FNT, fenitrothion] |  | 5 | net decrease | 10 | increase of the apparent permeability | decreased ALP activity | 5 | 25 | 25 |  |  | strongest effect | 4.4 | 1 | 167.66 | increase | increase | reduction of cell density | 
4 | N#Cc1nn(-c2c(Cl)cc(C(F)(F)F)cc2Cl)c(N)c1[S+]([O-])C(F)(F)F (stereo not shown) [FPN, fipronil] | 5 | 5 | failed to produce a clear and noticeable change |  |  | decreased ALP activity | 10 | 25 | 100 |  | reduced level; also recorded: greatest impact | strongest effect | 3.2 |  | 192.45 | increase |  | reduction of cell density | EC50 (Caco-2 cells [1]; Caco-2 cells, 10 days exposure, 0.1-100 μM, mean ± SEM): 18.1 ± 0.5 µM; apoptotic cells (Caco-2 cells [9]; vs control): huge increased; percentage of necrotic cells (Caco-2 cells [9]; vs control): increased to a lesser extent
5 | O=C(NC(=O)c1c(F)cccc1F)Nc1cc(Cl)c(F)c(Cl)c1F [TBZ, teflubenzuron] |  | 5 | net decrease | 5 | increase of the apparent permeability | increased its activity | 5 | 25 | 100 | no change |  |  | 3.8 | 5 |  | no change | no change |  | 
